# Screening results from PubChem.
# Most compounds without a hit are left out; they make up all but 1.7% or so of the library.
# miR122 inh: miR-122 inhibition in Huh7 cells. Huh7 miR-122 Renilla luciferase sensor, 48 h; neutral wells = 0, positive control = 100. activation (reporter increase), % at 12.5 µM. hit rate 0.3% among 340,000. AID 602342;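 active means mean replicate activation score at least 90 and every replicate individually at or above 90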;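 further: higher luciferase means less miR-122 activity so hits act as miR-122 inhibitors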
# CFTR F508del cor: correctors of CFTR F508del function in bronchial epithelial cells; AID 720511; CFBE cells, YFP halide quenching; stimulated with forskolin plus potentiator P3; % fluorescence drop versus neutral controls; activity (quench increase), % at 7.58 µM; hit rate 0.36% among 350,000;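 active means mean added fluorescence quench of at least 8% versus neutral control, with both replicates also reaching 8%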;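 further: cells transiently co-express mutant CFTR-F508del with the halide-sensitive YFP; corrector assay measuring rescue of mutant channel to the surface after 24 h compound exposure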
# PGC1a acetyl inh: PGC1a acetylation modulation, inhibitor mode; U2OS PGC1a acetylation, AlphaScreen anti-acetyl-lysine; with virally co-expressed GCN5 acetyltransferase; hit rate 0.17% among 350,000; AID 651687; inhibition, % at 15.6 µM;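 active means every replicate shows inhibition of at least 40%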
# CAL PDZ FP-1: blocks peptide binding to human CAL PDZ domain | inhibition, % at 20 µM | Q9HD26 | hit rate 0.02% among 330,000 | purified CAL PDZ, TMR-peptide fluorescence polarization, 1 h;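 active means highest replicate inhibition of at least 40%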
#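 Material: tagged CAL PDZ domain; buffer or medium: 25 mM sodium phosphate pH 7.4, 150 mM NaCl, TCEP, IgG, Thesit; compound dosing: single point, 20 µM; schedule: 1 h incubation at room temperature before polarization reading; measured by: FP readout, S and P plane fluorescence; read-out basis: percent inhibition from loss of millipolarization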
# ARNT TACC3 PPI: disrupts binding between human ARNT and TACC3; Q9Y6A5; AlphaScreen His-ARNT PAS-B/GST-TACC3 binding, luminescence; TACC3 fragment carries E629A point mutation; inhibition, % at 9.99 µM; hit rate 0.66% among 390,000;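 active means mean inhibition of replicates at least 50% and at least half of replicates each reaching 50%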
# CAL PDZ FP-2: CAL PDZ (human) peptide binding inhibition. Q9HD26. purified CAL PDZ, TMR-peptide fluorescence polarization, 1 h. inhibition, % at 24.9 µM. hit rate 0.92% among 300,000;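 active means mean inhibition of at least 30% with at least half of replicates also reaching 30%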
# ARNT Alpha ctr-1: AlphaScreen artifact in ARNT/TACC3 counter-screen | AC50, µM (series often up to 68 µM) | His-ARNT PASB-GST AlphaScreen artifact counter-screen, luminescence | hit rate 50% among 1,200 | AID 651705 | shares compounds with ARNT TACC3 PPI;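 active means every separate test run was called active for a drop in luminescence, with AC50 within twice the top valid dose, actives reach about 71 µM in these data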
# ARNT Alpha ctr-2: produces AlphaScreen artifacts in ARNT-TACC3 counter-screen; shares compounds with ARNT TACC3 PPI; Dual-tagged His-ARNT PASB-GST AlphaScreen artifact counter-screen; AC50, µM; hit rate 70% among 45; AID 720564;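 active means luminescence drop, with half-maximal potency fitted within twice the sample's top valid dose, cut at about 70 µM in these data; inactive means the rest, including signal moving the wrong way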
# A number is an active result; . = inactive; / = no result given; + = active, no number.
SMILES,miR122 inh,CFTR F508del cor,PGC1a acetyl inh,CAL PDZ FP-1,ARNT TACC3 PPI,CAL PDZ FP-2,ARNT Alpha ctr-1,others
C[C@@H]1CN([C@@H](C)CO)C(=O)CCCn2cc(nn2)CO[C@@H]1CN(C)Cc1ccc2cccnc2c1,.,.,.,/,/,/,/,
Cc1cc(=O)[nH]c(-n2[nH]c3c(c2=O)CCCC3)n1,.,/,.,.,58,.,.,
CNC(=O)C[C@@H]1CC[C@@H]2[C@H](COC[C@@H](O)CN2Cc2ccncc2)O1,.,.,.,/,.,/,/,
Cc1noc(C)c1NC(=O)N(C)C[C@@H]1OCCCC[C@@H](C)Oc2ccc(N(C)C)cc2C(=O)N([C@H](C)CO)C[C@@H]1C,.,.,.,/,/,/,/,
O=C(COc1ccc(Cl)cc1)NNC(=O)c1ccccn1,.,/,.,.,.,.,/,
Cc1ccc(CNC(=O)c2cc(-c3ccccc3)on2)cc1,/,/,/,/,/,/,.,
Cc1ccc(S(=O)(=O)n2nc(C)c(C#N)c2N)cc1,/,/,/,.,67,.,.,
CCC(=O)NC(C)c1cc(Cl)c2cccnc2c1O (stereo not given),/,.,/,.,61,.,43µM,
NS(=O)(=O)c1ccc(CCNC(=O)c2ccc3c(c2)OCO3)cc1,/,.,/,.,41,.,.,
CNC[C@H]1OCCCC[C@@H](C)Oc2ccc(NC(=O)NC3CCCCC3)cc2C(=O)N([C@@H](C)CO)C[C@H]1C,.,.,.,/,/,/,/,
Cc1cc(C)c(S(=O)(=O)N2CCCC2=O)c(C)c1N(C)S(C)(=O)=O,.,.,.,.,9.2,.,.,
COc1cc(C(=O)NCCCNC(=O)c2cc(OC)c(OC)c(OC)c2)cc(OC)c1OC,.,.,.,/,/,/,/,
c1ccc(-c2nnc(SCc3nc4ccccc4[nH]3)n2Cc2ccco2)nc1,.,/,.,.,61,.,.,
CN(C)CCCNc1cc(O)c2ncccc2c1,.,.,.,.,64,.,6.2µM,
COC(=O)c1ccc(OCC(=O)c2ccc(O)cc2O)cc1,.,/,.,.,.,.,/,
CC(=O)NC(C)c1cc(Cl)c2cccnc2c1O (stereo not given),.,.,.,.,52,.,36µM,
CN(C)C(=O)C[C@H]1CC[C@@H]2[C@H](COC[C@H](O)CN2CC2CCCCC2)O1,.,.,.,/,.,/,/,
O=C(CSc1n[nH]c(-c2ccncc2)n1)Nc1ccc(F)cc1,.,.,.,.,.,.,/,
O=C(CSc1n[nH]c(-c2ccccn2)n1)Nc1ccc(Cl)cc1,.,.,.,.,68,.,32µM,ARNT Alpha ctr-2=11
COc1ccc(S(=O)(=O)N(C)C[C@@H]2OCCCC[C@H](C)Oc3ccc(NC(=O)NC(C)C)cc3C(=O)N([C@@H](C)CO)C[C@H]2C)cc1,.,.,.,/,.,/,/,
S=c1[nH]nc(-c2cc3c(s2)-c2ccccc2CC3)o1,.,/,.,.,70,.,.,
CCCNC(=O)N[C@H]1C=C[C@H](CC(=O)NC2CCC2)O[C@@H]1CO,/,.,.,/,.,/,/,
CCN1C[C@@H](C)[C@H](OC)CN(C)C(=O)c2cc(NC(=O)NC(C)C)ccc2OC[C@H]1C,.,.,.,/,.,/,/,
O=C(O)c1ncn(Cc2ccccc2)c1C(=O)O,.,/,.,.,62,/,.,
CN(C)S(=O)(=O)c1cccc(NC(=O)CSc2cccc3cccnc23)c1,.,.,/,.,65,.,12µM,
SMILES,miR122 inh,CFTR F508del cor,PGC1a acetyl inh,CAL PDZ FP-1,ARNT TACC3 PPI,CAL PDZ FP-2,ARNT Alpha ctr-1,others
CC1CCN(S(=O)(=O)c2ccc(C(=O)Nc3nnc(C4CC4)o3)cc2)CC1,.,.,/,.,.,.,/,ARNT Alpha ctr-2=.
CCN(CC(=O)NCc1cccs1)CC(=O)Nc1cccc(S(N)(=O)=O)c1,/,.,/,.,26,.,.,
CCOC(=O)/C(=N/Nc1ccccc1OC)N1CCCc2ccccc21,/,.,.,.,34,.,44µM,
COc1ccc(S(=O)(=O)N(C)C[C@@H]2OCCCC[C@@H](C)Oc3ccc(NC(=O)C4CCCCC4)cc3C(=O)N([C@H](C)CO)C[C@@H]2C)cc1,.,.,.,/,.,/,/,
COc1ccc(CNS(=O)(=O)c2cc(CN3C(=O)c4cccnc4C3=O)ccc2OC)cc1,/,.,/,.,.,.,/,
Cc1ccc(-c2cc(C(=O)NCc3cccnc3)no2)cc1,.,/,.,.,.,.,/,
Cc1nc2ncccn2c1-c1csc(Nc2ccc(O)cc2)n1,/,/,.,.,68,.,22µM,
C[C@H]1CN([C@@H](C)CO)C(=O)c2cc(NC(=O)Nc3ccc(C(F)(F)F)cc3)ccc2O[C@H]1CN(C)Cc1ccc(Cl)c(Cl)c1,.,.,.,/,.,/,/,
COc1ccc(Cc2nnc(N/N=C/c3ccc(Br)cc3)[nH]c2=O)cc1OC,.,.,.,.,.,.,/,
CCc1c(C)sc(NC(=O)C2CC(c3c(F)cccc3Cl)=NO2)c1C#N (stereo not given),.,.,.,.,+,.,.,
CC1CC(C)CN(S(=O)(=O)c2ccc(C(=O)Nc3nnc(C4=COCCO4)o3)cc2)C1 (stereo not given),/,/,/,/,/,/,/,ARNT Alpha ctr-2=.
CC(C)C(=O)Nc1ccc2c(c1)C(=O)N(C)[C@@H]1CC[C@H](CC(=O)N[C@H](C)c3ccccc3)O[C@@H]1CO2,.,.,.,/,.,/,/,
CC(C)NC(=O)N(C)C[C@H]1Oc2cc(C#CC(C)(C)O)ccc2S(=O)(=O)N([C@@H](C)CO)C[C@H]1C,.,.,.,/,.,/,/,
O=C(NC[C@H]1[C@H](c2ccccc2)[C@H](CO)N1Cc1ccccn1)C1CCC1,.,.,.,/,38,/,.,
O=C(CNCc1ccccn1)N1CCc2ccccc2C1,.,.,.,.,77,.,17µM,
COCCOC(=O)N1C(=O)[C@@]2(c3cc(C#Cc4ccc(OC)cc4)ccc31)[C@H](C(=O)N1CCN(c3ncccn3)CC1)[C@H]1C(=O)O[C@H](c3ccccc3)[C@H](c3ccccc3)N1[C@@H]2c1ccccc1OCCO,/,.,.,/,.,/,/,
C[C@H]1CN([C@@H](C)CO)C(=O)c2cccc(NS(=O)(=O)c3cccs3)c2O[C@@H]1CN(C)Cc1ccc(-c2ccccc2)cc1,.,.,.,/,.,/,/,
COc1ccc(C2C(C#N)=C(N)Oc3c2ccc2cccnc32)cc1OC (stereo not given),.,.,.,.,62,/,.,
O=C(CSc1n[nH]c(-c2ccccn2)n1)Nc1ccc(F)cc1,/,.,/,.,70,/,11µM,
CCOc1cc2c(C#N)c(N3CCOCC3)nc(N)c2c(N)n1,.,/,.,/,30,.,.,
COc1ccc(NC(=O)Nc2ccc3c(c2)[C@@H]2C[C@H](CC(=O)O)O[C@@H](CO)[C@@H]2O3)cc1,.,.,.,/,.,/,/,
